Assay results: ChEMBL document CHEMBL3734701, “Synthesis and antibacterial activity of 4″-O-(trans-β-arylacrylamido)carbamoyl azithromycin analogs” (2015)
In brackets after ≈: the same amount, converted by molar mass.

Key:
Assay type in all cases: functional
Streptococcus pneumoniae [1] = assay: Antibacterial activity against erythromycin-resistant Streptococcus pneumoniae AB11 expressing ermB and mefA genes by broth microdilution method
Summary of the method: (§1)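 MICs measured in vitro by broth microdilution following NCCL recommendations, against a Gram-positive panel of sensitive and resistant strains. Azithromycin and clarithromycin were tested alongside as references.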

Staphylococcus aureus [2] = assay: Antibacterial activity against erythromycin-susceptible Staphylococcus aureus ATCC 25923 by broth microdilution method
Summary of the method: (§2)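 Broth microdilution MIC following the NCCL-recommended method. Panel of sensitive and resistant Gram-positive strains: S. pyogenes S2 (erythromycin-susceptible clinical isolate), S. aureus ATCC25923 and S. pneumoniae ATCC49619 (erythromycin-susceptible). Azithromycin and clarithromycin were run alongside as references.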

Staphylococcus aureus [3] = assay: Antibacterial activity against methicillin-susceptible Staphylococcus aureus ATCC 29213 by broth microdilution method; summary of the method: as §1
Staphylococcus aureus [4] = assay: Antibacterial activity against clinically isolated penicillin-resistant Staphylococcus aureus by broth microdilution method
Summary of the method: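 Clinical penicillin-resistant S. aureus isolate, not further characterized, tested in a Gram-positive panel. MIC was measured by broth microdilution following NCCL recommendations, with azithromycin and clarithromycin as references.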

Streptococcus pneumoniae [5] = assay: Antibacterial activity against erythromycin-susceptible Streptococcus pneumoniae ATCC 49619 by broth microdilution method; summary of the method: as §2
Streptococcus pneumoniae [6] = assay: Antibacterial activity against erythromycin-resistant Streptococcus pneumoniae B1 expressing ermB gene by broth microdilution method; summary of the method: as §1
Streptococcus pyogenes [7] = assay: Antibacterial activity against clinically isolated erythromycin-resistant Streptococcus pyogenes R2 by broth microdilution method; summary of the method: as §1
Streptococcus pyogenes [8] = assay: Antibacterial activity against clinically isolated erythromycin-susceptible Streptococcus pyogenes S2 by broth microdilution method; summary of the method: as §2
Streptococcus pneumoniae [9] = assay: Antibacterial activity against erythromycin-resistant Streptococcus pneumoniae A22072 expressing mefA gene by broth microdilution method; summary of the method: as §1

Structure (SMILES) | MIC (Streptococcus pneumoniae [1]) [µg/mL] | MIC (Staphylococcus aureus [2]) [µg/mL] | MIC (Staphylococcus aureus [3]) [µg/mL] | MIC (Staphylococcus aureus [4]) [µg/mL] | MIC (Streptococcus pneumoniae [5]) [µg/mL] | MIC (Streptococcus pneumoniae [6]) [µg/mL] | MIC (Streptococcus pyogenes [7]) [µg/mL] | MIC (Streptococcus pyogenes [8]) [µg/mL] | MIC (Streptococcus pneumoniae [9]) [µg/mL]
CC[C@H]1OC(=O)[C@@H](C)[C@H](O[C@H]2C[C@@](C)(OC)[C@@H](OC(=O)NNC(=O)/C=C/c3ccccc3F)[C@H](C)O2)[C@@H](C)[C@H](O[C@H]2O[C@@H](C)C[C@@H](N(C)C)[C@@H]2O)[C@@](C)(O)C[C@H](C)CN(C)[C@@H](C)[C@@H]2OC(=O)O[C@@]12C | 32 (≈ 32.6 µM) | 4 (≈ 4.08 µM) | 8 (≈ 8.15 µM) | 16 (≈ 16.3 µM) | 8 (≈ 8.15 µM) | 16 (≈ 16.3 µM) | 64 (≈ 65.2 µM) | 0.25 (≈ 0.255 µM) | 2 (≈ 2.04 µM)
CC[C@H]1OC(=O)[C@@H](C)[C@H](O[C@H]2C[C@@](C)(OC)[C@@H](OC(=O)NNC(=O)/C=C/c3ccc(Cl)cc3)[C@H](C)O2)[C@@H](C)[C@H](O[C@H]2O[C@@H](C)C[C@@H](N(C)C)[C@@H]2O)[C@@](C)(O)C[C@H](C)CN(C)[C@@H](C)[C@@H]2OC(=O)O[C@@]12C | 8 (≈ 8.02 µM) | 8 (≈ 8.02 µM) | 8 (≈ 8.02 µM) | 8 (≈ 8.02 µM) | 4 (≈ 4.01 µM) | 8 (≈ 8.02 µM) | 32 (≈ 32.1 µM) | 1 (≈ 1 µM) | 0.5 (≈ 0.501 µM)
CC[C@H]1OC(=O)[C@@H](C)[C@H](O[C@H]2C[C@@](C)(OC)[C@@H](OC(=O)NNC(=O)/C=C/c3ccc(Br)cc3)[C@H](C)O2)[C@@H](C)[C@H](O[C@H]2O[C@@H](C)C[C@@H](N(C)C)[C@@H]2O)[C@@](C)(O)C[C@H](C)CN(C)[C@@H](C)[C@@H]2OC(=O)O[C@@]12C | 4 (≈ 3.84 µM) | 4 (≈ 3.84 µM) | 4 (≈ 3.84 µM) | 8 (≈ 7.68 µM) | 4 (≈ 3.84 µM) | 8 (≈ 7.68 µM) | 16 (≈ 15.4 µM) | 1 (≈ 0.96 µM) | 0.25 (≈ 0.24 µM)
CC[C@H]1OC(=O)[C@@H](C)[C@H](O[C@H]2C[C@@](C)(OC)[C@@H](OC(=O)NNC(=O)/C=C/c3ccc(OC)c(OC)c3)[C@H](C)O2)[C@@H](C)[C@H](O[C@H]2O[C@@H](C)C[C@@H](N(C)C)[C@@H]2O)[C@@](C)(O)C[C@H](C)CN(C)[C@@H](C)[C@@H]2OC(=O)O[C@@]12C | 8 (≈ 7.82 µM) | 8 (≈ 7.82 µM) | 16 (≈ 15.6 µM) | 8 (≈ 7.82 µM) | 2 (≈ 1.95 µM) | 32 (≈ 31.3 µM) | 64 (≈ 62.5 µM) | 0.5 (≈ 0.489 µM) | 0.5 (≈ 0.489 µM)
CC[C@@H]1OC(=O)[C@H](C)[C@@H](O[C@H]2C[C@@](C)(OC)[C@@H](OC(=O)NNC(=O)/C=C/c3ccco3)[C@H](C)O2)[C@@H](C)[C@@H](O[C@@H]2O[C@H](C)C[C@H](N(C)C)[C@H]2O)[C@](C)(O)C[C@@H](C)CN(C)[C@H](C)[C@@H](OC(=O)NCc2ccccc2)[C@]1(C)O | 8 (≈ 7.55 µM) | 1 (≈ 0.943 µM) | 4 (≈ 3.77 µM) | 1 (≈ 0.943 µM) | 0.12 (≈ 0.113 µM) | 4 (≈ 3.77 µM) | 64 (≈ 60.4 µM) | 0.25 (≈ 0.236 µM) | 0.12 (≈ 0.113 µM)
CC[C@@H]1OC(=O)[C@H](C)[C@@H](O[C@H]2C[C@@](C)(OC)[C@@H](OC(=O)NNC(=O)/C=C/c3cccs3)[C@H](C)O2)[C@@H](C)[C@@H](O[C@@H]2O[C@H](C)C[C@H](N(C)C)[C@H]2O)[C@](C)(O)C[C@@H](C)CN(C)[C@H](C)[C@@H](OC(=O)NCc2ccccc2)[C@]1(C)O | 4 (≈ 3.72 µM) | 1 (≈ 0.929 µM) | 4 (≈ 3.72 µM) | 2 (≈ 1.86 µM) | 0.5 (≈ 0.465 µM) | 2 (≈ 1.86 µM) | 32 (≈ 29.7 µM) | 0.25 (≈ 0.232 µM) | 0.06 (≈ 0.0557 µM)
CC[C@H]1OC(=O)[C@@H](C)[C@H](O[C@H]2C[C@@](C)(OC)[C@@H](OC(=O)NNC(=O)/C=C/c3ccccc3OC)[C@H](C)O2)[C@@H](C)[C@H](O[C@H]2O[C@@H](C)C[C@@H](N(C)C)[C@@H]2O)[C@@](C)(O)C[C@H](C)CN(C)[C@@H](C)[C@@H]2OC(=O)O[C@@]12C | 2 (≈ 2.01 µM) | 2 (≈ 2.01 µM) | 4 (≈ 4.03 µM) | 8 (≈ 8.05 µM) | 4 (≈ 4.03 µM) | 4 (≈ 4.03 µM) | 64 (≈ 64.4 µM) | 8 (≈ 8.05 µM) | 0.25 (≈ 0.252 µM)
CC[C@H]1OC(=O)[C@@H](C)[C@H](O[C@H]2C[C@@](C)(OC)[C@@H](OC(=O)NNC(=O)/C=C/c3ccc(F)cc3)[C@H](C)O2)[C@@H](C)[C@H](O[C@H]2O[C@@H](C)C[C@@H](N(C)C)[C@@H]2O)[C@@](C)(O)C[C@H](C)CN(C)[C@@H](C)[C@@H]2OC(=O)O[C@@]12C | 16 (≈ 16.3 µM) | 2 (≈ 2.04 µM) | 8 (≈ 8.15 µM) | 16 (≈ 16.3 µM) | 16 (≈ 16.3 µM) | 64 (≈ 65.2 µM) | 64 (≈ 65.2 µM) | 0.5 (≈ 0.51 µM) | 2 (≈ 2.04 µM)
CC[C@H]1OC(=O)[C@@H](C)[C@H](O[C@H]2C[C@@](C)(OC)[C@@H](OC(=O)NNC(=O)/C=C/c3cc(OC)c(OC)c(OC)c3)[C@H](C)O2)[C@@H](C)[C@H](O[C@H]2O[C@@H](C)C[C@@H](N(C)C)[C@@H]2O)[C@@](C)(O)C[C@H](C)CN(C)[C@@H](C)[C@@H]2OC(=O)O[C@@]12C | 16 (≈ 15.2 µM) | 8 (≈ 7.6 µM) | 16 (≈ 15.2 µM) | 16 (≈ 15.2 µM) | 4 (≈ 3.8 µM) | 32 (≈ 30.4 µM) | 64 (≈ 60.8 µM) | 0.5 (≈ 0.475 µM) | 0.5 (≈ 0.475 µM)
CC[C@H]1OC(=O)[C@@H](C)[C@H](O[C@H]2C[C@@](C)(OC)[C@@H](OC(=O)NNC(=O)/C=C/c3ccc(C#N)cc3)[C@H](C)O2)[C@@H](C)[C@H](O[C@H]2O[C@@H](C)C[C@@H](N(C)C)[C@@H]2O)[C@@](C)(O)C[C@H](C)CN(C)[C@@H](C)[C@@H]2OC(=O)O[C@@]12C | 64 (≈ 64.8 µM) | 4 (≈ 4.05 µM) | 8 (≈ 8.1 µM) | 8 (≈ 8.1 µM) | 16 (≈ 16.2 µM) | 64 (≈ 64.8 µM) | ≥ 128 | 0.5 (≈ 0.506 µM) | 2 (≈ 2.02 µM)
CC[C@H]1OC(=O)[C@@H](C)[C@H](O[C@H]2C[C@@](C)(OC)[C@@H](OC(=O)NNC(=O)/C=C/c3ccco3)[C@H](C)O2)[C@@H](C)[C@H](O[C@H]2O[C@@H](C)C[C@@H](N(C)C)[C@@H]2O)[C@@](C)(O)C[C@H](C)CN(C)[C@@H](C)[C@@H]2OC(=O)O[C@@]12C | 16 (≈ 16.8 µM) | 2 (≈ 2.1 µM) | 8 (≈ 8.39 µM) | 4 (≈ 4.2 µM) | 8 (≈ 8.39 µM) | 32 (≈ 33.6 µM) | ≥ 128 | 0.25 (≈ 0.262 µM) | 1 (≈ 1.05 µM)
CC[C@H]1OC(=O)[C@@H](C)[C@H](O[C@H]2C[C@@](C)(OC)[C@@H](OC(=O)NNC(=O)/C=C/c3ccc([N+](=O)[O-])cc3)[C@H](C)O2)[C@@H](C)[C@H](O[C@H]2O[C@@H](C)C[C@@H](N(C)C)[C@@H]2O)[C@@](C)(O)C[C@H](C)CN(C)[C@@H](C)[C@@H]2OC(=O)O[C@@]12C | 8 (≈ 7.94 µM) | 2 (≈ 1.98 µM) | 8 (≈ 7.94 µM) | 16 (≈ 15.9 µM) | 2 (≈ 1.98 µM) | 16 (≈ 15.9 µM) | ≥ 128 | 0.25 (≈ 0.248 µM) | 0.5 (≈ 0.496 µM)
CC[C@@H]1OC(=O)[C@H](C)[C@@H](O[C@H]2C[C@@](C)(OC)[C@@H](OC(=O)NNC(=O)/C=C/c3ccccc3)[C@H](C)O2)[C@@H](C)[C@@H](O[C@@H]2O[C@H](C)C[C@H](N(C)C)[C@H]2O)[C@](C)(O)C[C@@H](C)CN(C)[C@H](C)[C@@H](OC(=O)NCc2ccccc2)[C@]1(C)O | 4 (≈ 3.74 µM) | 0.5 (≈ 0.467 µM) | 1 (≈ 0.934 µM) | 1 (≈ 0.934 µM) | 0.5 (≈ 0.467 µM) | 2 (≈ 1.87 µM) | 32 (≈ 29.9 µM) | 0.5 (≈ 0.467 µM) | 1 (≈ 0.934 µM)
CC[C@H]1OC(=O)[C@@H](C)[C@H](O[C@H]2C[C@@](C)(OC)[C@@H](OC(=O)NNC(=O)/C=C/c3ccccc3)[C@H](C)O2)[C@@H](C)[C@H](O[C@H]2O[C@@H](C)C[C@@H](N(C)C)[C@@H]2O)[C@@](C)(O)C[C@H](C)CN(C)[C@@H](C)[C@@H]2OC(=O)O[C@@]12C | 4 (≈ 4.15 µM) | 8 (≈ 8.31 µM) | 8 (≈ 8.31 µM) | 8 (≈ 8.31 µM) | 2 (≈ 2.08 µM) | 8 (≈ 8.31 µM) | 64 (≈ 66.4 µM) | 0.25 (≈ 0.26 µM) | 0.25 (≈ 0.26 µM)
